Test results reported in ChEMBL document CHEMBL4819066, “Repurposing primaquine as a polyamine conjugate to become an antibiotic adjuvant” (Bioorg Med Chem, 2021).

Assays:
Klebsiella pneumoniae [1] = assay: Antibacterial activity against Klebsiella pneumoniae ATCC 700603 assessed as reduction in microbial growth after 18 hrs by resazurin dye based assay; format: functional
Summary of the method: (§1)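 Bacteria grown overnight at 37 °C in LB, NB or MHB, diluted 40-fold into MHB and grown 1.5-2 h to mid-log phase. Inoculum 5 × 10^5 CFU/mL (final), 2-fold serial dilutions, final range 0.008-32 µg/mL, in duplicate. […] Colistin as positive control, Z'-factor >0.4 for plate QC.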

Escherichia coli [2] = assay: Antibacterial activity against Escherichia coli ATCC 25922 assessed as reduction in microbial growth after 18 hrs by resazurin dye based assay; format: functional; summary of the method: as §1
Erythrocyte = assay: Hemolytic activity in human Erythrocyte incubated for 1 hr by Neubauer haemocytometric analysis; format: ADME, cell-based
Summary of the method: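 Human whole blood washed three times in 0.9% NaCl and resuspended at 0.5 × 10^8 cells/mL (haemocytometer count). Cells added to compound plates, shaken 10 min, then incubated 1 h at 37 °C. After centrifugation at 1,000g for 10 min, supernatant absorbance read at OD405. HC10/HC50 obtained by sigmoidal fit against log concentration.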

Cryptococcus neoformans = assay: Antifungal activity against Cryptococcus neoformans ATCC 208821 assessed as reduction in microbial growth after 36 hrs by resazurin dye based assay; format: functional
Summary of the method: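 Yeast grown 3 days on YPD agar at 30 °C and diluted in YNB broth to 2.5 × 10^3 CFU/mL. Compounds at 0.008-32 µg/mL final, 2-fold dilutions, in duplicate. After 36 h at 35 °C without shaking, resazurin added at 0.006% final for a further 3 h; MIC read as absorbance at OD570-600. Fluconazole as positive control.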

Escherichia coli [3] = assay: Potentiation of doxycycline-induced antibacterial activity against Escherichia coli ATCC 25922 assessed as complete reduction in visible microbial growth after 18 hrs in presence of 4.5 uM doxycycline by two fold serial dilution method; format: functional
Summary of the method: (§2)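 Adjuvant test by broth dilution: inoculum 5 × 10^5 CFU in 200 µL MHB. Two-fold serial dilutions of each derivative were given with doxycycline fixed at 2 µg/mL. After 18 h at 37 °C, the value recorded was the lowest adjuvant concentration giving complete absence of visible growth. Three independent repeats.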

Pseudomonas aeruginosa [4] = assay: Potentiation of doxycycline-induced antibacterial activity against Pseudomonas aeruginosa ATCC 27853 assessed as complete reduction in visible microbial growth after 18 hrs in presence of 4.5 uM doxycycline by two fold serial dilution method; format: functional; summary of the method: as §2
HEK293 = assay: Cytotoxicity against human HEK293 cells assessed as reduction in cell viability measured after 20 hrs by resazurin based Neubauer haemocytometric analysis; conditions: hek293, 20 h
Summary of the method: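 HEK293 cells plated at 5,000 cells/well in DMEM with 10% FBS onto pre-dispensed compound and incubated 20 h at 37 °C, 5% CO2. Resazurin then added at 100 µM final for 3 h; fluorescence read at ex 560/em 590. Signal normalized to 74 µg/mL tamoxifen (0%) and untreated growth (100%). CC50 obtained from dose-response fit.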

L6 = assay: Cytotoxicity against rat L6 cells assessed as reduction in cell viability at 0.123 to 90 ug/ml measured after 72 hrs by Alamar blue based inverted microscopy analysis; conditions: l6, 72 h, dose 0.123-90 µg/ml
Summary of the method: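 Rat skeletal myoblast L6 cells, 4 × 10^4 per well, in RPMI 1640 with L-glutamine and 10% FBS. Seven 3-fold dilutions were tested, 90 to 0.123 µg/mL, for 72 h. Alamar Blue added for 2 h, and fluorescence read at ex 536/em 588 nm. Podophyllotoxin served as reference drug.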

Candida albicans = assay: Antifungal activity against Candida albicans ATCC 90028 assessed as reduction in microbial growth after 36 hrs by absorbance at OD530; conditions: ATCC 90028, 36 h
Pseudomonas aeruginosa [5] = assay: Antibacterial activity against Pseudomonas aeruginosa ATCC 27853 assessed as reduction in microbial growth after 18 hrs by resazurin dye based assay; format: functional; summary of the method: as §1
Staphylococcus aureus = assay: Antibacterial activity against methicillin-resistant Staphylococcus aureus ATCC 43300 assessed as reduction in microbial growth after 18 hrs by resazurin dye based assay; format: functional
Summary of the method: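 Overnight culture at 37 °C, diluted 40-fold in MHB and grown 1.5-2 h to mid-log. Inoculum 5 × 10^5 CFU/mL. Two-fold serial dilutions, final 0.008-32 µg/mL, in duplicate. […] Vancomycin served as the Gram-positive standard.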

Klebsiella pneumoniae [6] = assay: Potentiation of doxycycline-induced antibacterial activity against Klebsiella pneumoniae ATCC 700603 assessed as complete reduction in visible microbial growth after 18 hrs in presence of 4.5 uM doxycycline by two fold serial dilution method; format: functional
Acinetobacter baumannii [7] = assay: Antibacterial activity against Acinetobacter baumannii ATCC 19606 assessed as reduction in microbial growth after 18 hrs by resazurin dye based assay; format: functional; conditions: ATCC 19606 = CIP 70.34 = JCM 6841; summary of the method: as §1
Acinetobacter baumannii [8] = assay: Potentiation of doxycycline-induced antibacterial activity against Acinetobacter baumannii AYE assessed as complete reduction in visible microbial growth after 18 hrs in presence of 4.5 uM doxycycline by two fold serial dilution method; format: functional; summary of the method: as §2
[9] = Hemolytic activity in rat RBC incubated for 1 hr by Neubauer haemocytometric analysis; format: ADME, cell-based, Erythrocyte; conditions: red blood cells (erythrocytes)

For `COc1cc(NC(C)CCCNC(=O)CCC(=O)NCCCNCCCCNCCCNC(=O)CCC(=O)NCCCC(C)Nc2cc(OC)cc3cccnc23)c2ncccc2c1.O=C(O)C(F)(F)F.O=C(O)C(F)(F)F` (stereo not given), the MIC (Klebsiella pneumoniae [1]) was over 33.4 µM, the MIC (Escherichia coli [2]) was over 33.4 µM and the Activity (Erythrocyte) was “Non-Toxic”. It also gave an MIC (Cryptococcus neoformans) of 33.4 µM, an MIC (Escherichia coli [3]) of 50 µM and an MIC (Pseudomonas aeruginosa [4]) of 6.25 µM. For the same compound, the Activity (HEK293) was “Non-Toxic”, the Activity (L6) was “Non-Toxic” and the MIC (Candida albicans) was over 33.4 µM. For the same compound, the MIC (Pseudomonas aeruginosa [5]) was over 33.4 µM, the MIC (Staphylococcus aureus) was over 33.4 µM and the MIC (Klebsiella pneumoniae [6]) was over 200 µM. For the same compound, the MIC (Acinetobacter baumannii [7]) was over 33.4 µM and the MIC (Acinetobacter baumannii [8]) was over 200 µM.
`O=C(CCC(=O)Nc1cccc2cccnc12)NCCCNCCCCCCCCCCNCCCNC(=O)CCC(=O)Nc1cccc2cccnc12.O=C(O)C(F)(F)F.O=C(O)C(F)(F)F` showed an MIC (Klebsiella pneumoniae [1]) of over 33.1 µM, an MIC (Escherichia coli [2]) of over 33.1 µM and an HC50 at 1 h [9] of 30.5 µM. The MIC (Cryptococcus neoformans) was over 33.1 µM, the MIC (Pseudomonas aeruginosa [4]) was 100 µM and the Activity (HEK293) was “Non-Toxic”. The Activity (L6) was “Non-Toxic”, the MIC (Candida albicans) was over 33.1 µM and the MIC (Pseudomonas aeruginosa [5]) was over 33.1 µM. For the same compound, the MIC (Staphylococcus aureus) was 33.1 µM and the MIC (Acinetobacter baumannii [7]) was over 33.1 µM.
